According to ChEMBL document CHEMBL1157864, “Synthesis of some novel 2-substituted-5-[isopropylthiazole] clubbed 1,2,4-triazole and 1,3,4-oxadiazoles as potential antimicrobial and antitubercular agents” (Eur J Med Chem, 2010):
In brackets after ≈: the same amount, converted by molar mass.

How the values were obtained:
Format in all cases: functional
Candida tropicalis = assay: Antimicrobial activity against Candida tropicalis ATCC 1369 after 24 hrs by broth microdilution assay; details: ATCC 1369, 24 h
Method in brief: (§1)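 Broth dilution MIC. Stock is 10 mg compound in 1 mL DMSO, serially diluted in Mueller–Hinton broth for bacteria or Sabouraud liquid medium for yeasts and mould. Tubes are inoculated at 10⁵ cfu/mL and incubated at 37 °C for 24 h. Controls are medium alone and medium with DMSO at matching dilutions. MIC is the lowest concentration giving complete growth inhibition.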

Escherichia coli = assay: Antimicrobial activity against Escherichia coli ATCC 10536 after 24 hrs by broth microdilution assay; details: ATCC 10536, 24 h; method in brief: as §1
Pseudomonas aeruginosa = assay: Antimicrobial activity against Pseudomonas aeruginosa ATCC 10145 after 24 hrs by broth microdilution assay; details: ATCC 10145, 24 h; method in brief: as §1
[1] = test system: Mycobacterium tuberculosis; assay: Antimycobacterial activity against Mycobacterium tuberculosis H37Rv after 21 days by broth dilution assay; details: 504 h
Method in brief: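 Middlebrook 7H9 broth with 10% albumin-dextrose-catalase and 0.2% glycerol; frozen culture thawed, diluted to 10⁵ cfu/mL and used as inoculum. Compounds taken up in DMSO and diluted twice in broth, 1.3% DMSO final. Incubated at 37 °C. Growth judged by eye against drug-free and inoculum-free controls and isoniazid. MIC is the lowest concentration inhibiting ≥99% of the starting population.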

Klebsiella pneumoniae = assay: Antimicrobial activity against Klebsiella pneumoniae ATCC 10031 after 24 hrs by broth microdilution assay; details: ATCC 10031, 24 h; method in brief: as §1
Bacillus subtilis = assay: Antimicrobial activity against Bacillus subtilis ATCC 60511 after 24 hrs by broth microdilution assay; details: ATCC 60511, 24 h; method in brief: as §1
Saccharomyces cerevisiae = assay: Antimicrobial activity against Saccharomyces cerevisiae ATCC 9763 after 24 hrs by broth microdilution assay; details: ATCC 9763, 24 h; method in brief: as §1
Aspergillus niger = assay: Antimicrobial activity against Aspergillus niger ATCC 6275 after 24 hrs by broth microdilution assay; details: ATCC 6275, 24 h; method in brief: as §1
Enterococcus faecalis = assay: Antimicrobial activity against Streptococcus faecalis ATCC 14506 after 24 hrs by broth microdilution assay; details: ATCC 14506, 24 h; method in brief: as §1
Staphylococcus aureus = assay: Antimicrobial activity against Staphylococcus aureus ATCC 11632 after 24 hrs by broth microdilution assay; details: ATCC 11632, 24 h; method in brief: as §1

SMILES | MIC (Candida tropicalis) [µg/mL] | MIC (Escherichia coli) [µg/mL] | MIC (Pseudomonas aeruginosa) [µg/mL] | MIC [1] [µg/mL] | MIC (Klebsiella pneumoniae) [µg/mL] | MIC (Bacillus subtilis) [µg/mL] | MIC (Saccharomyces cerevisiae) [µg/mL] | MIC (Aspergillus niger) [µg/mL] | MIC (Enterococcus faecalis) [µg/mL] | MIC (Staphylococcus aureus) [µg/mL]
CC(C)c1csc(-c2nnc3sc(-c4ccccc4)nn23)n1 | 125 (≈ 382 µM) | 125 (≈ 382 µM) | 31.2 (≈ 95.4 µM) | 62.5 (≈ 191 µM) | 125 (≈ 382 µM) | 16 (≈ 48.9 µM) | 125 (≈ 382 µM) | 31.2 (≈ 95.4 µM) | 16 (≈ 48.9 µM) | 125 (≈ 382 µM)
CC(C)c1csc(-c2nnc(S)n2/N=C/c2ccccc2O)n1 | 125 (≈ 362 µM) | 250 (≈ 724 µM) | 250 (≈ 724 µM) | 62.5 (≈ 181 µM) | 250 (≈ 724 µM) | 250 (≈ 724 µM) | 125 (≈ 362 µM) | 125 (≈ 362 µM) | 250 (≈ 724 µM) | 250 (≈ 724 µM)
COc1ccc(/C=N/n2c(S)nnc2-c2nc(C(C)C)cs2)cc1 | 62.5 (≈ 174 µM) | 31.2 (≈ 86.9 µM) | 31.2 (≈ 86.9 µM) | 31.2 (≈ 86.9 µM) | 16 (≈ 44.5 µM) | 31.2 (≈ 86.9 µM) | 62.5 (≈ 174 µM) | 62.5 (≈ 174 µM) | 31.2 (≈ 86.9 µM) | 31.2 (≈ 86.9 µM)
CC(C)c1csc(-c2nnc3sc(-c4ccc(Cl)cc4)nn23)n1 | 31.2 (≈ 86.4 µM) | 16 (≈ 44.2 µM) | 8 (≈ 22.1 µM) | 8 (≈ 22.1 µM) | 16 (≈ 44.2 µM) | 8 (≈ 22.1 µM) | 31.2 (≈ 86.4 µM) | 125 (≈ 345 µM) | 16 (≈ 44.2 µM) | 8 (≈ 22.1 µM)
CC(=O)N1N=C(c2nc(C(C)C)cs2)OC1(C)c1ccc(O)cc1 (configuration not stated) | 31.2 (≈ 90.5 µM) | 16 (≈ 46.3 µM) | 62.5 (≈ 181 µM) | 62.5 (≈ 181 µM) | 16 (≈ 46.3 µM) | 31.2 (≈ 90.5 µM) | 31.2 (≈ 90.5 µM) | 125 (≈ 362 µM) | 31.2 (≈ 90.5 µM) | 16 (≈ 46.3 µM)
CC(C)c1csc(-c2nnc(-c3ccccc3)o2)n1 | 125 (≈ 461 µM) | 125 (≈ 461 µM) | 62.5 (≈ 230 µM) | 31.2 (≈ 115 µM) | 250 (≈ 921 µM) | 62.5 (≈ 230 µM) | 62.5 (≈ 230 µM) | 125 (≈ 461 µM) | 16 (≈ 59 µM) | 31.2 (≈ 115 µM)
CC(=O)N1N=C(c2nc(C(C)C)cs2)OC1(C)c1ccc(Br)cc1 (configuration not stated) | 31.2 (≈ 76.5 µM) | 62.5 (≈ 153 µM) | 16 (≈ 39.2 µM) | 125 (≈ 306 µM) | 16 (≈ 39.2 µM) | 31.2 (≈ 76.5 µM) | 31.2 (≈ 76.5 µM) | 31.2 (≈ 76.5 µM) | 16 (≈ 39.2 µM) | 16 (≈ 39.2 µM)
CCn1cc(C(=O)O)c(=O)c2cc(F)c(N3CCNCC3)cc21 [NORFLOXACIN] | – | ≤ 1 | 5 (≈ 15.7 µM) | – | ≤ 1 | ≤ 1 | – | – | 5 (≈ 15.7 µM) | 5 (≈ 15.7 µM)
CC(=O)N1N=C(c2nc(C(C)C)cs2)OC1(C)c1ccc(C)cc1 (configuration not stated) | 31.2 (≈ 91 µM) | 16 (≈ 46.6 µM) | 125 (≈ 364 µM) | 31.2 (≈ 91 µM) | 31.2 (≈ 91 µM) | 16 (≈ 46.6 µM) | 16 (≈ 46.6 µM) | 31.2 (≈ 91 µM) | 125 (≈ 364 µM) | 125 (≈ 364 µM)
CC(C)c1csc(-c2nnc(S)n2/N=C/c2ccc[nH]2)n1 | 62.5 (≈ 196 µM) | 62.5 (≈ 196 µM) | 62.5 (≈ 196 µM) | 31.2 (≈ 98.1 µM) | 31.2 (≈ 98.1 µM) | 62.5 (≈ 196 µM) | 31.2 (≈ 98.1 µM) | 16 (≈ 50.2 µM) | 31.2 (≈ 98.1 µM) | 31.2 (≈ 98.1 µM)
COc1ccc(C2(C)OC(c3nc(C(C)C)cs3)=NN2C(C)=O)cc1 (configuration not stated) | 8 (≈ 22.3 µM) | 125 (≈ 348 µM) | 125 (≈ 348 µM) | 62.5 (≈ 174 µM) | 125 (≈ 348 µM) | 31.2 (≈ 86.9 µM) | 4 (≈ 11.1 µM) | 8 (≈ 22.3 µM) | 125 (≈ 348 µM) | 31.2 (≈ 86.9 µM)
Cc1ccc(-c2nn3c(-c4nc(C(C)C)cs4)nnc3s2)cc1 | 125 (≈ 366 µM) | 125 (≈ 366 µM) | 62.5 (≈ 183 µM) | 31.2 (≈ 91.5 µM) | 250 (≈ 732 µM) | 62.5 (≈ 183 µM) | 250 (≈ 732 µM) | 125 (≈ 366 µM) | 125 (≈ 366 µM) | 125 (≈ 366 µM)
CC(=O)N1N=C(c2nc(C(C)C)cs2)OC1(C)C | 62.5 (≈ 234 µM) | 125 (≈ 468 µM) | 125 (≈ 468 µM) | 125 (≈ 468 µM) | 125 (≈ 468 µM) | 125 (≈ 468 µM) | 62.5 (≈ 234 µM) | 62.5 (≈ 234 µM) | 125 (≈ 468 µM) | 62.5 (≈ 234 µM)
NNC(=O)c1ccncc1 [ISONIAZID] | – | – | – | 0.25 (≈ 1.82 µM) | – | – | – | – | – | –
CC(C)c1csc(-c2nnc3sc(-c4ccc(O)cc4)nn23)n1 | 125 (≈ 364 µM) | 125 (≈ 364 µM) | 125 (≈ 364 µM) | 62.5 (≈ 182 µM) | 125 (≈ 364 µM) | 125 (≈ 364 µM) | 250 (≈ 728 µM) | 125 (≈ 364 µM) | 125 (≈ 364 µM) | 250 (≈ 728 µM)
COc1ccc(-c2nn3c(-c4nc(C(C)C)cs4)nnc3s2)cc1 | 16 (≈ 44.8 µM) | 125 (≈ 350 µM) | 31.2 (≈ 87.4 µM) | 31.2 (≈ 87.4 µM) | 31.2 (≈ 87.4 µM) | 125 (≈ 350 µM) | 16 (≈ 44.8 µM) | 31.2 (≈ 87.4 µM) | 16 (≈ 44.8 µM) | 31.2 (≈ 87.4 µM)
